The Ki is a measure of affinity in units of concentration, obtained from inhibition or displacement. By EC50 is commonly meant the concentration that produces a half-maximal response.

Structures are written as SMILES. Bounds are passed on as bounds.

In test [1] the target is Cannabinoid receptor 1 (Homo sapiens, UniProt P21554). In words: Displacement of [3H]CP-55940 from human CB1 receptor expressed in CHO cells. It is filed as cell-based. Put shortly: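 CHO cells stably transfected with human CB1 receptor. Values are the mean of at least three independent experiments.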
Test [2] addresses T1, Cannabinoid receptor 2 (Homo sapiens, UniProt P34972). The experiment in a line: Displacement of [3H]CP-55940 from human CB2 receptor expressed in CHO cells. The format is cell-based. Put shortly:
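CHO cells stably transfected with human CB2 receptor. Values are the mean of at least three independent experiments.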
Background: In a radioligand displacement assay an active substance lowers the binding of a labelled ligand.

Test [3] deals with T1, Cannabinoid receptor 2. In words: Inverse agonist activity at human CB2 receptor assessed as stimulation of cAMP accumulation after 20 mins. In general terms: Cyclic AMP is a second messenger, typically raised through Gs and lowered through Gi signalling.
The species entered for test [4] is Homo sapiens. In words: Selectivity ratio of Ki for human CB1 to Ki for human CB2.
In test [5] the target is T1, Cannabinoid receptor 2. In words: Antagonist activity at human CB2 receptor assessed as inhibition of forskolin-stimulated cAMP accumulation in presence of JWH133. It is filed as functional. The settings on record: read-out: pA2 (converted). Put shortly: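 Human CB2 cAMP accumulation assay measuring dose-dependent antagonism of the CB2-selective agonist JWH133, expressed as pA2 ± error. Incubation was 20 min, or 4 h for some compounds. Based on at least three independent experiments.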

Test [6] deals with T1, Cannabinoid receptor 2. In words: Inverse agonist activity at human CB2 receptor assessed as inhibition of forskolin-stimulated cAMP accumulation after 4 hrs. It is filed as functional. Put shortly: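 Functional human CB2 cAMP accumulation assay with the incubation extended to 4 h. Inverse agonism read out as pEC50. Values are the mean of at least three independent experiments.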

T1 sequence (P34972 whole entry): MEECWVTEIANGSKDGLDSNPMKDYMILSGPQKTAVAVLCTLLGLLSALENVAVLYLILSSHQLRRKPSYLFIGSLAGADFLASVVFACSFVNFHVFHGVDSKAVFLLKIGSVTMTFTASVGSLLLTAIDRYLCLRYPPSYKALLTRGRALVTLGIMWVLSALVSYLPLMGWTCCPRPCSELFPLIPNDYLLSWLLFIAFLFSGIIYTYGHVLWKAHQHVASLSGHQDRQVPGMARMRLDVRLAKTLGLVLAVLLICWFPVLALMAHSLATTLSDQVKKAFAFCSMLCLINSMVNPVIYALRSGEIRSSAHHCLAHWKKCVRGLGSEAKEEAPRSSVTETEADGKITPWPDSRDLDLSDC
Cannabinoid receptor 1, sequence (P21554 whole entry): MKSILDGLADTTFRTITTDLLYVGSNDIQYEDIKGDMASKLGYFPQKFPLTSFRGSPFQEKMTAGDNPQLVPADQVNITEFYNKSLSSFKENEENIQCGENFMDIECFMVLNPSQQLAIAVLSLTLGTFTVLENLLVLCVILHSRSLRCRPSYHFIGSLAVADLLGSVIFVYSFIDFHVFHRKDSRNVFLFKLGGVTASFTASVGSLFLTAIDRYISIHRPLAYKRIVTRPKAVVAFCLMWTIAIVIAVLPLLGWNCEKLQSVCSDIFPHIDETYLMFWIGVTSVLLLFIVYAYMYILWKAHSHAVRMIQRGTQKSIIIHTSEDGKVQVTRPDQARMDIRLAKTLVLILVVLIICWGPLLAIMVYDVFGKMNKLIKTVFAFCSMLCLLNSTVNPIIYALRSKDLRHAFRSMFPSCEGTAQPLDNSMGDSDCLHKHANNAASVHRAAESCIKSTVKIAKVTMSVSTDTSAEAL

Turning to `Cc1nc(C(=O)NC[C@H]2C[C@@H]3C[C@H](C2)C3(C)C)c(C)n1-c1ccccc1`, the Ki in test [1] came to 3990 nM; in test [2] it was 20 nM. For the same compound, the concentration giving a half-maximal response (EC50) in test [3] was 31.6 nM. Also, in test [4], the Ratio amounted to 200.
Regarding `CCc1c(C(=O)NC23CC4CC(CC(C4)C2)C3)nc(C)n1-c1ccccc1`, the inhibition constant Ki in test [1] was greater than 10000 nM; in test [2], 1.03 nM. Further, the Kb in test [5] was 1 nM. Moreover, the EC50 in test [3] is 20 nM; in test [6] it was 0.251 nM. For the same compound, the Ratio in test [4] was greater than 9710.
For the compound `Cc1nc(C(=O)NC23CC4CC(CC(C4)C2)C3)c(Cl)n1-c1ccccc1`, the Ki in test [1] was greater than 10000 nM; in test [2], 23.8 nM. Also, the EC50 in test [3] is 63.1 nM. Moreover, the Ratio in test [4] is greater than 420.
On to `CCc1nc(C(=O)NC23CC4CC(CC(C4)C2)C3)cn1-c1ccccc1`, for which the Ki in test [1] was greater than 1000 nM; in test [2], 12.7 nM. Besides, the values for the EC50 in test [3] and in test [6] were 12.6 nM and 6.31 nM, respectively. Also, the Ratio in test [4] was greater than 79.
On to `O=C(NC12CC3CC(CC(C3)C1)C2)c1nc(Cl)n(-c2ccccc2)c1Cl`, for which the Ki in test [1] is greater than 1000 nM; in test [2], 50 nM. The Kb in test [5] was 7.94 nM. Moreover, the EC50 in test [3] is 79.4 nM. For the same compound, the Ratio in test [4] is greater than 20.
Turning to `CSc1c(C(=O)NC23CC4CC(CC(C4)C2)C3)nc(C)n1-c1ccccc1`, the Ki was greater than 10000 nM in test [1] and 10 nM in test [2]. For the same compound, in test [3], the EC50 is 6.31 nM. For the same compound, in test [4], the Ratio is greater than 1000.
Turning to `Cc1nc(C(=O)NC2C3CC4CC(C3)CC2C4)c(C)n1-c1ccccc1` (stereo not drawn), the Ki is 3010 nM in test [1] and 13.8 nM in test [2]. Further, in test [3], the EC50 was 6.31 nM. Also, the Ratio in test [4] came to 218.
For `Cc1c(C(=O)NC[C@H]2C[C@@H]3C[C@H](C2)C3(C)C)ncn1-c1ccccc1`, the Ki in test [1] was greater than 10000 nM; in test [2], 175 nM. Also, in test [3], the EC50 is 158 nM. Besides, the Ratio in test [4] is greater than 57.
As for `CCCCc1c(C(=O)NC23CC4CC(CC(C4)C2)C3)nc(C)n1-c1ccccc1`, the Ki in test [1] is 2000 nM; in test [2], 9.8 nM. The half-maximal effective concentration (EC50) in test [3] was 5.01 nM. Moreover, the Ratio in test [4] is greater than 102.
Take `Cc1nc(C(=O)NC2C3CC4CC(C3)C2C4)c(C)n1-c1ccccc1` (stereo not drawn): the Ki in test [1] amounted to 5440 nM; in test [2], 9.7 nM. Further, in test [3], the EC50 is 7.94 nM. Further, the Ratio in test [4] turned out to be 561.
Consider `CCc1nc(C(=O)NC23CC4CC(CC(C4)C2)C3)c(C)n1-c1ccccc1`, for which the Ki came to 4150 nM in test [1] and 1.6 nM in test [2]. Moreover, the Kb in test [5] is 5.01 nM. In addition, the EC50 in test [3] was 1.58 nM. Besides, the Ratio in test [4] came out at 2600.
Consider `Cc1nc(C(=O)NCc2ccccc2C(F)(F)F)c(C)n1-c1ccccc1`, for which the results for the Ki in test [1] and in test [2] were 1420 nM and 3.5 nM, respectively. Further, in test [3], the EC50 is 0.2 nM. Also, the Ratio in test [4] was determined as 406.
As to `Cc1nc(C(=O)NC23CC4CC(CC(C4)C2)C3)c(C)n1C1CCCCC1`, the figures for the Ki in test [1] and in test [2] were greater than 10000 nM and 20 nM, respectively. Further, the EC50 in test [3] is 126 nM. The Ratio in test [4] was greater than 500.
Take `Cc1nc(C(=O)NC23CC4CC(CC(C4)C2)C3)c(Br)n1-c1ccccc1`: the inhibition constant Ki in test [1] is greater than 10000 nM; in test [2], 8.4 nM. Moreover, the Ratio in test [4] was greater than 1190.
For the compound `CCCCCOc1c(OC)ccc2cc(C(=O)NCc3ccc4c(c3)OCO4)c(=O)[nH]c12`, the affinity in test [1], expressed as Ki, was 3920 nM.
On to `Cc1nc(C(=O)NC23CC4CC(CC(C4)C2)C3)c(C)n1-c1ccccc1`, for which the results for the Ki in test [1] and in test [2] were 4890 nM and 2.7 nM, respectively. Besides, the Kb in test [5] is 1.58 nM. For the same compound, the EC50 in test [3] and in test [6] was 0.794 nM in each case. For the same compound, in test [4], the Ratio was 1810.
For the compound `C[C@H](NS(C)(=O)=O)c1ccc(S(=O)(=O)c2ccc(Cl)cc2S(=O)(=O)c2ccccc2F)cc1`, the results for the Ki in test [1] and in test [2] were 3540 nM and 0.8 nM, respectively. Besides, in test [5], the Kb was 1 nM. Moreover, the EC50 in test [3] was 7.94 nM; in test [6], 5.01 nM. In addition, in test [4], the Ratio is 4420.

These data come from ChEMBL document CHEMBL1158524, “Synthesis and SAR of novel imidazoles as potent and selective cannabinoid CB2 receptor antagonists with high binding efficiencies” (Bioorg Med Chem Lett, 2010).
